Data as given in publication PMC9283305 (Nitric oxide : biology and chemistry, 2022).
Numbering of substitutions follows the chain as printed. Numbers in names are those of the source. Where two headings read alike, the source gives them in different places.

B1: H81A: human cytoglobin distal histidine His81(E7) to Ala mutant (protein, UniProt Q8WWM9 1-190, looked up, variant H81A)
Cytoglobin: MEKVPGEMEIERRERSEELSEAERKAVQAMWARLYANCEDVGVAILVRFFVNFPSAKQYFSQFKHMEDPLEMERSPQLRKAACRVMGALNTVVENLHDPDKVSSVLALVGKAHALKHKVEPVYFKILSGVILEVVAEEFASDFPPETQRAWAKLRGLIYSHVTAAYKEVGWVQQVPNATTPPATLPSSGP
B2: H81Q: human cytoglobin distal histidine His81(E7) to Gln mutant (protein, UniProt Q8WWM9 1-190, looked up, variant H81Q)
Cytoglobin: B1 Cytoglobin with A81Q
B3: H81L: human cytoglobin distal histidine His81(E7) to Leu mutant (protein, UniProt Q8WWM9 1-190, looked up, variant H81L)
Cytoglobin: B1 Cytoglobin with A81L
B4: T91D: human cytoglobin mutant Thr91 to Asp (protein, UniProt Q8WWM9 1-190, looked up, variant T91D)
Cytoglobin: B1 Cytoglobin with A81H, T91D
B5: H81W: human cytoglobin distal histidine His81(E7) to Trp mutant (protein, UniProt Q8WWM9 1-190, looked up, variant H81W)
Cytoglobin: B1 Cytoglobin with A81W
B6: Cytoglobin Wild-type: wild-type (WT) human Cygb protein, His-tagged, recombinantly expressed (protein, UniProt Q8WWM9 1-190, looked up)
Cytoglobin: B1 Cytoglobin with A81H
modifications: His-tag
B7: L108Q: human cytoglobin hydrophobic surface patch mutant Leu108 to Gln (protein, UniProt Q8WWM9 1-190, looked up, variant L108Q)
Cytoglobin: B1 Cytoglobin with A81H, L108Q
B8: R84E: human cytoglobin surface mutant Arg84 to Glu (protein, UniProt Q8WWM9 1-190, looked up, variant R84E)
Cytoglobin: B1 Cytoglobin with A81H, R84E
B9: K116E: human cytoglobin surface mutant Lys116 to Glu (protein, UniProt Q8WWM9 1-190, looked up, variant K116E)
Cytoglobin: B1 Cytoglobin with A81H, K116E
B10: V105Y: human cytoglobin hydrophobic surface patch mutant Val105 to Tyr (protein, UniProt Q8WWM9 1-190, looked up, variant V105Y)
Cytoglobin: B1 Cytoglobin with A81H, V105Y
B11: Neuroglobin Wild-type: wild-type human neuroglobin (protein, UniProt Q9NPG2 1-151, looked up)
Neuroglobin: MERPEPELIRQSWRAVSRSPLEHGTVLFARLFALEPDLLPLFQYNCRQFSSPEDCLSSPEFLDHIRKVMLVIDAAVTNVEDLSSLEEYLASLGRKHRAVGVKLSSFSTVGESLLYMLEKCLGPAFTPATRAAWSQLYGAVVQAMSRGWDGE
B12: Neuroglobin H64Q: human neuroglobin distal histidine His64(E7) to Gln mutant (protein, UniProt Q9NPG2 1-151, looked up, variant H64Q)
Neuroglobin: B11 Neuroglobin with H64Q
B13: Neuroglobin H64W: human neuroglobin distal histidine His64(E7) to Trp mutant (protein, UniProt Q9NPG2 1-151, looked up, variant H64W)
Neuroglobin: B11 Neuroglobin with H64W
B14: Neuroglobin H64L: His-tagged neuroglobin distal histidine His64(E7) to Leu mutant (protein, UniProt Q9NPG2 1-151, looked up, variant H64L)
Neuroglobin: B11 Neuroglobin with H64L
B15: Neuroglobin H64A: human neuroglobin distal histidine His64(E7) to Ala mutant (protein, UniProt Q9NPG2 1-151, looked up, variant H64A)
Neuroglobin: B11 Neuroglobin with H64A
B16: zebrafish Cygb1: zebrafish cytoglobin 1, a five-coordinate native globin (protein, UniProt Q8UUR3 1-174, looked up)
Cytoglobin-1: MEGDGGVQLTQSPDSLTEEDVCVIQDTWKPVYAERDNAGVAVLVRFFTNFPSAKQYFEHFRELQDPAEMQQNAQLKEHGQRVLNALNTLVENLRDADKLNTIFNQMGKSHALRHKVDPVYFKILAGVILEVLVEAFPQCFSPAEVQSSWSKLMGILYWQMNRVYAEVGWENSKK

What was measured:
[1] = Autoxidation of the ferrous-dioxygen; type: biochemical, human
How it was run: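 Human Cygb WT and mutants were His-tagged, expressed in SoluBL21 cells and purified on Ni-NTA. Fe(II)-O2 was formed by excess dithionite reduction, then G25 gel filtration in aerobic buffer, mixed with prewarmed buffer at 37 °C and followed spectrally for 30–60 min. For two surface mutants, deoxy protein was made in a glovebox, desalted anaerobically and mixed 4:1 with O2-saturated buffer; read at 1 spectrum/s for 1000 s. At least triplicate; mean ± SD.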

[2] = Nitrite reduction to NO by ferrous globins in the presence of excess dithionite; type: biochemical, human; details: for Nitrite reductase reaction rate constant: 37°C, 100 mM sodium phosphate, pH 7.4, excess dithionite
How it was run: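 Ran in 100 mM sodium phosphate, pH 7.4, 37 °C, with 2.5 mM dithionite to keep heme ferrous and remove O2. Globin (2–10 μM) was mixed with nitrite, typically 1–10 mM, or 250 μM–2 mM for distal-His mutants. Spectra were read over 350–700 nm and fit single-exponential; rate constants came from the nitrite series. At least triplicate, with ≥2 protein batches; mean ± SD.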

[3] = Oleic acid; type: binding, human
How it was run: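 Oleate was titrated into ferric distal-His mutant globins with imidazole present: 250 μM, or a series of imidazole levels. Difference spectra were taken by subtracting the initial spectrum. The absorbance difference at the wavelength of largest change was fit against oleate concentration to give an apparent KD. Buffer was 100 mM sodium phosphate, pH 7.4, 25 °C.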

[4] = 37°C, 100 mM sodium phosphate, pH 7.4; cited from earlier work
[5] = cited from earlier work; for Nitrite reductase reaction rate constant: 37°C, 100 mM sodium phosphate, pH 7.4
[6] = cited from earlier work
[7] = Imidazole binding to ferric cytoglobin by UV-Vis difference spectroscopy; set-up: species or system human; details: read-out: Imidazole KD; ferric protein
How it was run: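 Ferric globin (5–15 μM) was titrated with imidazole stocks (1–100 mM) to about 100–15000 μM final. Buffer was 100 mM sodium phosphate, pH 7.4, at 25 °C. UV-Vis difference spectra were taken, and the max–min absorbance difference was plotted against ligand. KD came from a 1:1 quadratic binding fit. At least triplicate, with ≥2 protein batches; mean ± SD.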

[8] = 37°C, 100 mM sodium phosphate, pH 7.4
[9] = 37°C, 100 mM sodium phosphate, pH 7.4, decay fit to a two-exponential equation

Molecule	Autoxidation rate [1, 8]	Nitrite reductase reaction rate constant [2]	Autoxidation rate [4]	Nitrite reductase reaction rate constant [5]	other results
B1	0.094 ± 0.038 min⁻¹	1100 ± 100 M⁻¹ s⁻¹	–	–	Nitrite reductase reaction rate constant ([2]; listed as His81Ala): up to 1100 M^−1s^−1; Fold increase in nitrite reduction rate constant versus Cygb WT [2]: up to 1000 fold
B2	0.019 ± 0.005 min⁻¹	210 ± 44 M⁻¹ s⁻¹	–	–	Change of oleic acid binding (apparent KD) in the presence of imidazole ([3]; several saturating concentrations of imidazole (Figure 5)): slight upwards trend
B3	0.314 ± 0.043 min⁻¹	76 ± 16 M⁻¹ s⁻¹	–	–	Fold increase in oleic acid KD versus WT ([3]; versus Cygb WT): 4 fold; Nitrite reduction rate relative to Ngb H64L ([2]; relative to the Ngb H64L rate): about 25%
B4	0.062 ± 0.005 min⁻¹	1.24 ± 0.18 M⁻¹ s⁻¹	–	–	–
B5	0.135 ± 0.034 min⁻¹	10.7 ± 2.1 M⁻¹ s⁻¹	–	–	–
B6	–	–	0.270 ± 0.020^a min^−1	1.14 ± 0.07^e M^−1s^−1	Nitrite reduction rate ([5]; in the presence of the intramolecular disulfide bond): 32.3 M⁻¹ s⁻¹; Binding to lipids ([6]; Cygb with the reduced thiols): little or no binding; Kd ([6]; read-out: KD for lipids such as oleic acid and cardiolipin): ~1 µM; Kd [7]: ~1000 µM
B7	0.116 ± 0.051 min⁻¹	0.66 ± 0.18 M⁻¹ s⁻¹	–	–	–
B8	–	0.90 ± 0.30 M⁻¹ s⁻¹	–	–	Autoxidation rate constant for the fast phase [1, 9]: 2.362 ± 0.359^c min^−1; Autoxidation rate constant for the slower phase [1, 9]: 0.303 ± 0.037 min⁻¹; Share of the autoxidation decay accounted for by the fast phase ([1]; 37°C, 100 mM sodium phosphate, pH 7.4, two-exponential fit): 73 ± 12%; Fold increase in autoxidation rate constant as compared to WT ([1]; versus WT cytoglobin): roughly 10 fold
B9	0.366 ± 0.057 min⁻¹	0.65 ± 0.14 M⁻¹ s⁻¹	–	–	–
B10	0.107 ± 0.018 min⁻¹	3.76 ± 0.85 M⁻¹ s⁻¹	–	–	Fold increase in nitrite reduction rate constant versus Cygb WT [2]: 3 fold
B11	–	–	0.23 ± 0.03^b min^−1	0.52 ± 0.19^d M^−1s^−1	–
B12	–	–	0.010 ± 0.002^b min^−1	387 ± 21^d M^−1s^−1	–
B13	–	–	0.076 ± 0.006^b min^−1	7.6 ± 1.3^d M^−1s^−1	–
B14	0.010 ± 0.004 min⁻¹	302 ± 55 M⁻¹ s⁻¹	–	–	–
B15	–	–	0.066 ± 0.005^b min^−1	1120 ± 140^d M^−1s^−1	–
B16	–	–	–	–	Lipid binding [6]: do not show appreciable lipid binding
